According to ChEMBL document CHEMBL4373710, “DNA Structural Alteration Leading to Antibacterial Properties of 6-Nitroquinoxaline Derivatives” (J Med Chem, 2019):
Converted amounts (≈) assume the structure as drawn. The source made the active and inactive calls. No cut-off for these calls is given here.

Assays:
Pseudomonas aeruginosa = test: Antibacterial activity against Pseudomonas aeruginosa MTCC1688 by broth microdilution assay; type: functional
Method in brief: (§1)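 Broth microdilution per CLSI; 5×10^5 cfu/mL bacteria in LB broth; compounds from DMSO stocks, final DMSO under 0.6%, with DMSO control. Plates incubated at the strain's recommended growth temperature and time; growth read as OD600.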

[1] = test system: Staphylococcus epidermidis; test: Antibacterial activity against Staphylococcus epidermidis MTCC3615 by broth microdilution assay; type: functional; method in brief: as §1
HEK293 = test: Cytotoxicity against HEK293 cells measured after 24 hrs by MTT assay; type: cell-based; settings: Homo sapiens, HEK293, 24 h
Method in brief: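 HEK 293 cells, 4000/well, seeded overnight in DMEM + 10% FBS at 37°C in CO2; compound dose series for 24 h (final DMSO <0.5%, DMSO-only control). MTT at 1 mg/mL final for 3 h, formazan dissolved in DMSO, absorbance 595 nm; IC50 from triplicate OD data.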

Staphylococcus aureus = test: Antibacterial activity against Staphylococcus aureus MTCC737 measured after 6 hrs by broth microdilution assay; type: functional; settings: MTCC737, 6 h; method in brief: as §1
Escherichia coli = test: Antibacterial activity against Escherichia coli MTCC1916 by broth microdilution assay; type: functional; method in brief: as §1
[2] = Antibacterial activity against Arthrobacter chlorophenolicus A6MTCC3706 by broth microdilution assay; type: functional; settings: Pseudarthrobacter chlorophenolicus; method in brief: as §1
[3] = Binding affinity to pCDNA 3.1 (unknown origin) assessed as DNA unwinding effect at 5:1 compound to DNA ratio measured after 16 hrs by EtBr staining agarose gel shift assay
Method in brief: (§2)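 pCDNA3.1 plasmid (amplified in E. coli DH5α), 40 µM, in 50 mM NaP pH 7, 10 mM NaCl, mixed with compound at set compound:DNA base-pair ratios; 16 h at 37°C. Run on 1% agarose at 50 V ~3 h, stained with EtBr 1 µg/mL for 5 min, imaged.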

[4] = Selectivity index, ratio of IC50 for HEK293 cells to MIC for Staphylococcus aureus MTCC737; type: toxicity; settings: human, read-out: Selectivity Index
Calf thymus DNA [5] = test: Binding affinity to calf thymus DNA assessed as appearance of induced CD at 15 to 60 uM by circular dichroism method; type: nucleic-acid assay; settings: Bos taurus
Calf thymus DNA [6] = test: Binding affinity to calf thymus DNA assessed as change in B-DNA structure at 15 to 60 uM by circular dichroism method; type: nucleic-acid assay; settings: Bos taurus
Calf thymus DNA [7] = test: Binding affinity to calf thymus DNA by isothermal titration calorimetric analysis; type: nucleic-acid assay; settings: Bos taurus
[8] = Binding affinity to pCDNA 3.1 (unknown origin) assessed as DNA unwinding effect up to 6:1 compound to DNA ratio measured after 16 hrs by EtBr staining agarose gel shift assay; method in brief: as §2
[9] = Solubility of the compound in pH 7 phosphate buffer at 100 uM by UV absorption spectra analysis; type: physicochemical; settings: pH 7, 100 µM
DNA [10] = test: Binding affinity to Escherichia coli pBR322 DNA assessed as DNA compaction up to 5:1 compound to DNA ratio by atomic force microscopic analysis; type: nucleic-acid assay
Method in brief: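 Supercoiled pBR322 plasmid treated with compound at [compound]:[DNA bp] ratios from 0.5:1 up to 5:1, imaged by AFM; DNA height measured.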

Calf thymus DNA [11] = test: Binding affinity to calf thymus DNA assessed as change in B-DNA structure at 265 nm by circular dichroism method; type: nucleic-acid assay; settings: Bos taurus
[12] = Binding affinity to pCDNA 3.1 (unknown origin) assessed as DNA unwinding effect at 1:1 to 5:1 compound to DNA ratio measured after 16 hrs by EtBr staining agarose gel shift assay; method in brief: as §2
DNA [13] = test: Inhibition of ethidium bromide binding to Staphylococcus aureus DNA assessed as Stern-Volmer quenching constant by fluorescence assay; type: nucleic-acid assay
Method in brief: (§3)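 Fluorescence intercalator displacement: S. aureus genomic DNA 10 µM plus EtBr 5 µM in 10 mM NaP pH 7, 10 mM NaCl, 1% DMSO, at 25 and 37 °C; titrated with 2.5–100 µM compound. Excitation 480 nm, emission 520–700 nm, inner-filter corrected, triplicates; Stern–Volmer analysis, F0/F = 1 + Ksv[Q].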

DNA [14] = test: Inhibition of ethidium bromide binding to Staphylococcus aureus DNA by fluorescence assay; type: nucleic-acid assay; method in brief: as §3
Calf thymus DNA [15] = test: Binding affinity to calf thymus DNA assessed as appearance of induced CD at […] by circular dichroism method; type: nucleic-acid assay; settings: Bos taurus
[16] = Binding affinity to pCDNA 3.1 (unknown origin) assessed as DNA condensation at 5:1 compound to DNA ratio measured after 16 hrs by EtBr staining agarose gel shift assay; method in brief: as §2
[17] = Binding affinity to pCDNA 3.1 (unknown origin) assessed as DNA unwinding effect at 1:1 compound to DNA ratio measured after 16 hrs by EtBr staining agarose gel shift assay; method in brief: as §2

| MIC (Pseudomonas aeruginosa) [µg/mL] | MIC [1] [µg/mL] | MIC (Staphylococcus aureus) [µg/mL] | MIC (Escherichia coli) [µg/mL] | MIC [2] [µg/mL] | Structure (SMILES) | IC50 (HEK293) [µg/mL] | further results |
| --- | --- | --- | --- | --- | --- | --- | --- |
| > 235 | 1.63 (≈ 3.49 µM) | 0.93 (≈ 1.99 µM) | 35 (≈ 75 µM) | 2.33 (≈ 5 µM) | CN(C)CCCNc1nc2cc([N+](=O)[O-])ccc2nc1NCc1cc(F)cc(C(F)(F)F)c1 | 2.67 (≈ 5.72 µM) | – |
| > 230 | 3.47 (≈ 7.5 µM) | 3.47 (≈ 7.5 µM) | 2.31 (≈ 4.99 µM) | 3.47 (≈ 7.5 µM) | CN(C)CCCCNc1nc2cc([N+](=O)[O-])ccc2nc1NCc1ccc(C(F)(F)F)cc1 | 9.73 (≈ 21 µM) | – |
| > 200 | 6.16 (≈ 15 µM) | 8.21 (≈ 20 µM) | > 200 | 6.16 (≈ 15 µM) | COc1ccccc1CNc1nc2ccc([N+](=O)[O-])cc2nc1NCCCN(C)C | 36.1 (≈ 88 µM) | – |
| 10.8 (≈ 25 µM) | 4.32 (≈ 9.99 µM) | 3.03 (≈ 7.01 µM) | 4.32 (≈ 9.99 µM) | 4.32 (≈ 9.99 µM) | O=[N+]([O-])c1ccc2nc(NCc3ccc(C(F)(F)F)cc3)c(N3CCNCC3)nc2c1 | 9.61 (≈ 22.2 µM) | – |
| > 224 | 2.24 (≈ 4.99 µM) | 3.36 (≈ 7.49 µM) | 68.3 (≈ 152 µM) | 2.91 (≈ 6.49 µM) | CN(C)CCCNc1nc2cc([N+](=O)[O-])ccc2nc1NCc1ccccc1C(F)(F)F | 24.7 (≈ 55 µM) | – |
| > 200 | 5.98 (≈ 15 µM) | 7.97 (≈ 20 µM) | 86.3 (≈ 217 µM) | 3.98 (≈ 9.99 µM) | CN(C)CCCNc1nc2cc([N+](=O)[O-])ccc2nc1NCc1ccc(F)cc1 | 4.28 (≈ 10.7 µM) | Activity [3]: Active |
| > 230 | 4.59 (≈ 9.99 µM) | 3.45 (≈ 7.51 µM) | > 230 | 2.76 (≈ 6.01 µM) | CN(C)CCCNc1nc2cc([N+](=O)[O-])ccc2nc1NCc1ccccc1Br | 51.9 (≈ 113 µM) | selectivity ratio [4]: 15 |
| > 230 | 3.45 (≈ 7.51 µM) | 3.45 (≈ 7.51 µM) | 4.59 (≈ 9.99 µM) | 2.29 (≈ 4.99 µM) | CN(C)CCCNc1nc2cc([N+](=O)[O-])ccc2nc1NCc1ccc(Br)cc1 | 9.63 (≈ 21 µM) | – |
| > 240 | 0.96 (≈ 1.99 µM) | 1.69 (≈ 3.5 µM) | 7.24 (≈ 15 µM) | 1.69 (≈ 3.5 µM) | CN(C)CCCNc1nc2cc([N+](=O)[O-])ccc2nc1NCc1ccc(Cl)c(C(F)(F)F)c1 | 3.26 (≈ 6.75 µM) | – |
| 13.8 (≈ 30 µM) | 2.29 (≈ 4.99 µM) | 4.59 (≈ 9.99 µM) | 4.59 (≈ 9.99 µM) | 2.29 (≈ 4.99 µM) | CN(C)CCCNc1nc2cc([N+](=O)[O-])ccc2nc1NCc1cccc(Br)c1 | 3.66 (≈ 7.97 µM) | – |
| > 200 | 3.94 (≈ 9.99 µM) | 5.92 (≈ 15 µM) | 110 (≈ 279 µM) | 2.76 (≈ 7 µM) | Cc1ccc(CNc2nc3ccc([N+](=O)[O-])cc3nc2NCCCN(C)C)cc1 | 15.8 (≈ 40 µM) | – |
| > 200 | 5.13 (≈ 12.5 µM) | 10.3 (≈ 25 µM) | > 200 | 4.1 (≈ 9.99 µM) | COc1ccc(CNc2nc3ccc([N+](=O)[O-])cc3nc2NCCCN(C)C)cc1 | 38.6 (≈ 94 µM) | – |
| > 250 | 3.78 (≈ 7.51 µM) | 3.78 (≈ 7.51 µM) | 3.78 (≈ 7.51 µM) | 1.76 (≈ 3.5 µM) | CN1CCN(CCCNc2nc3cc([N+](=O)[O-])ccc3nc2NCc2ccc(C(F)(F)F)cc2)CC1 | 9.53 (≈ 18.9 µM) | – |
| > 200 | > 200 | > 200 | > 200 | > 200 | O=[N+]([O-])c1ccc2nc(NCc3ccc(C(F)(F)F)cc3)c(N3CCCCC3)nc2c1 | > 200 | Activity (Calf thymus DNA [5]): inactive; Activity (Calf thymus DNA [6]): inactive; Activity (Calf thymus DNA [7]): inactive; Activity [8]: inactive; solubility [9]: Soluble; Activity (DNA [10]): inactive |
| 57 (≈ 150 µM) | 13.3 (≈ 35 µM) | 11.4 (≈ 30 µM) | 114 (≈ 300 µM) | 7.6 (≈ 20 µM) | CN(C)CCCNc1nc2cc([N+](=O)[O-])ccc2nc1NCc1ccccc1 | 2.74 (≈ 7.2 µM) | – |
| > 200 | 0.89 (≈ 1.98 µM) | 0.89 (≈ 1.98 µM) | 34.3 (≈ 76.5 µM) | 1.57 (≈ 3.5 µM) | CN(C)CCCNc1nc2cc([N+](=O)[O-])ccc2nc1NCc1cccc(C(F)(F)F)c1 | 7.99 (≈ 17.8 µM) | Activity (Calf thymus DNA [11]): Dose-dependent effect; Activity [12]: Active; KSV (DNA [13]): 1.7 ×10⁴ /M; selectivity ratio [4]: 9; Ka (Calf thymus DNA [7]): 3.06 ×10⁴ /M; inhibition (DNA [14]): Dose-dependent effect; Activity (Calf thymus DNA [15]): Dose-dependent effect |
| > 207 | 6.22 (≈ 15 µM) | 3.11 (≈ 7.5 µM) | > 207 | 2.49 (≈ 6 µM) | CN(C)CCCNc1nc2cc([N+](=O)[O-])ccc2nc1NCc1ccc(Cl)cc1 | 10.7 (≈ 25.9 µM) | – |
| > 200 | 0.02 (≈ 0.0182 µM) | 0.04 (≈ 0.0363 µM) | 21 (≈ 19.1 µM) | 0.07 (≈ 0.0636 µM) | CS[C@@H]1SC[C@H]2C(=O)N(C)[C@@H](C(C)C)C(=O)OC[C@@H](NC(=O)c3cnc4ccccc4n3)C(=O)N[C@@H](C)C(=O)N(C)[C@@H]1C(=O)N(C)[C@@H](C(C)C)C(=O)OC[C@@H](NC(=O)c1cnc3ccccc3n1)C(=O)N[C@@H](C)C(=O)N2C | 0.014 (≈ 0.0127 µM) | – |
| > 220 | 4.46 (≈ 9.99 µM) | 4.46 (≈ 9.99 µM) | > 220 | 4.46 (≈ 9.99 µM) | CN1CCN(c2nc3cc([N+](=O)[O-])ccc3nc2NCc2ccc(C(F)(F)F)cc2)CC1 | 6.99 (≈ 15.7 µM) | – |
| > 200 | 7.89 (≈ 20 µM) | 4.93 (≈ 12.5 µM) | 75.6 (≈ 192 µM) | 6.9 (≈ 17.5 µM) | Cc1ccccc1CNc1nc2ccc([N+](=O)[O-])cc2nc1NCCCN(C)C | 27.6 (≈ 70 µM) | – |
| > 250 | 0.52 (≈ 1.01 µM) | 1.03 (≈ 1.99 µM) | > 250 | 1.81 (≈ 3.5 µM) | CN(C)CCCNc1nc2cc([N+](=O)[O-])ccc2nc1NCc1cc(C(F)(F)F)cc(C(F)(F)F)c1 | 4.32 (≈ 8.36 µM) | Activity [16]: Active; Activity [17]: Active; Activity (Calf thymus DNA [11]): Dose-dependent effect; KSV (DNA [13]): 2 ×10⁴ /M; Ka (Calf thymus DNA [7]): 9.9 ×10⁴ /M; inhibition (DNA [14]): Dose-dependent effect; Activity (Calf thymus DNA [15]): Dose-dependent effect |
